According to ChEMBL document CHEMBL4321838, “Drug Design Targeting T-Cell Factor-Driven Epithelial-Mesenchymal Transition as a Therapeutic Strategy for Colorectal Cancer” (J Med Chem, 2019):
Converted amounts (≈) assume the structure as drawn. Blank lines part the entries; values can stand above or below the molecule they belong to. The source made the active and inactive calls.

Legend:
[1] = target: T1, DNA topoisomerase 2-alpha (Homo sapiens, UniProt P11388); assay: Inhibition of human topoisomerase 2alpha mediated decatenation at 30 uM using kDNA as susbtrate preincubated for 20 mins followed by substrate and ATP addition and measured after 1 hr by ethidium bromide staining based gel electrophoresis method relative to control
Procedure, shortened: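 Human TOP2A (3 U) preincubated 20 min at 37 °C with compound at 30 μM in 1.2% DMSO. Reaction started with 2 mM ATP and 35 ng kDNA and run 1 h at 37 °C. Products resolved on 0.8% agarose in TBE with 0.2 μg/mL ethidium bromide; decatenated bands compared with vehicle.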

[2] = test system: SW-620; assay: Cytotoxicity against human SW620 organoids assessed as cell death with loss of membrane integrity after 72 hrs by CellTox Green assay; type: functional, cell-based; details: SW-620, 72 h
Procedure, shortened: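 SW620 tumor organoids exposed 72 h to inhibitor over 0–40 μM together with CellTox Green Express (0.5X). Whole-well mean fluorescence imaged (ex 488, em 500–550 nm). Normalised to lysis buffer as 0% viability and 0.4% DMSO as 100% viability.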

[3] = target: T1, DNA topoisomerase 2-alpha; assay: Inhibition of topoisomerase 2alpha dependent TCF transcription in human SW620 organoids transduced with TOPflash luminescent reporter after 72 hrs by luciferase based TOPFlash reporter gene assay
Procedure, shortened: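 SW620 cells stably carrying pCDH-TOPflash-luc grown as organoids: 5,000 cells per U-bottom well in phenol red-free RPMI with 5% FBS and 2% Matrigel, 72 h. Inhibitor then applied 72 h. One-Glo luciferase and CellTiter-Glo 3D added 1:1. Luciferase signal normalised to viability, then to DMSO controls.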

[4] = Metabolic stability in CD-1 mouse inactive microsomes incubated for 1 hr by LC-MS/MS analysis; type: ADME, Microsome
[5] = target: T1, DNA topoisomerase 2-alpha; assay: Inhibition of human topoisomerase 2alpha mediated decatenation using kDNA as susbtrate preincubated for 20 mins followed by substrate and ATP addition and measured after 1 hr by ethidium bromide staining based gel electrophoresis method
Procedure, shortened: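 IC50 from decatenation gels: TOP2A at 4 U per reaction, compound as 2-fold serial dilutions from 58.6 nM to 30 μM, 20 min preincubation. Then 2 mM ATP plus 35 ng kDNA for 1 h at 37 °C. Gels were 0.8% agarose with ethidium bromide, with decatenated and catenated DNA marker lanes.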

[6] = Drug metabolism in CD-1 mouse active microsomes assessed as CYP450-mediated oxidative phase 1 metabolite formation measured within 30 mins by LC-MS/MS analysis; type: ADME; details: 0.5 h
[7] = Drug metabolism in CD-1 mouse active microsomes assessed as metabolite formation at rate of first-order kinetics by LC-MS/MS analysis; type: ADME, Microsome
[8] = target: T1, DNA topoisomerase 2-alpha; assay: Inhibition of topoisomerase 2alpha in human SW620 organoids transfected with EcadPro-RFP reporter assessed as reversion of epithelial-mesenchymal transition by measuring increase in E-cadherin expression at 10 uM after 72 hrs by Hoechst 33342 staining based mCherryRFP reporter gene assay
Procedure, shortened: (§1)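 SW620 cells stably carrying VimPro-GFP or EcadPro-mCherry (puromycin selected) grown as organoids and dosed 72 h. Stained with 16 μM Hoechst 33342 for 1 h and imaged as 15 z-layers, 26.5 μm apart. Nuclei segmented and GFP- or mCherry-positive cells counted above background thresholds. Percent positive cells normalised to DMSO.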

[9] = target: T1, DNA topoisomerase 2-alpha; assay: Inhibition of topoisomerase 2alpha in human SW620 organoids transfected with VimPro-GFP reporter assessed as reversion of epithelial-mesenchymal transition by measuring reduction in vimentin expression at 10 uM after 72 hrs by Hoechst 33342 staining based GFP reporter gene assay; procedure, shortened: as §1
[10] = test system: SW-620; assay: Antiinvasive activity in human SW620 organoids transduced with NucLight-Red virus assessed as inhibition of cell invasion at 10 uM incubated for 72 hrs and measured after 72 hrs by matrigel based fluorescence analysis; type: functional
Procedure, shortened: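 NucLight-Red-labelled SW620 organoids treated 72 h at 10 μM in 0.1% DMSO, then dissociated. 5,000 live cells per well seeded in 50% Matrigel in the upper chamber of a migration plate, 0.5% FBS above and 20% FBS below. Invading cells tracked by bottom-side fluorescence over days, six replicates per condition.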

[11] = test system: SW-620; assay: Anticlonogenic activity against human SW620 cells assessed as loss of cancer stem cell stemness by measuring inhibition of colony formation at 10 uM incubated for 24 hrs followed by replating and measured after 7 days by clonogenic assay; type: functional, cell-based
[12] = Drug metabolism in CD-1 mouse active microsomes assessed as CYP450-mediated oxidative phase 1 metabolite formation by LC-MS/MS analysis
[13] = target: T1, DNA topoisomerase 2-alpha; assay: Inhibition of topoisomerase 2alpha dependent TCF transcription in human SW620 organoids transduced with TOPflash luminescent reporter at 10 uM after 72 hrs by luciferase based TOPFlash reporter gene assay
[14] = Cmax in CD-1 mouse at 50 mg/kg, ip by LC-MS/MS analysis; type: ADME, organism-based; parameters: dose 50 mg/kg, route intraperitoneal; details: in vivo
Procedure, shortened: (§2)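 Female CD-1 mice, single IP injection at 50 mg/kg in 100% DMSO. Sampling from 0.25 to 24 h, three mice per time point (21 per compound). Heparinised blood was spun to plasma, mixed 1:1 with acidified acetonitrile (0.1% formic acid or 0.1% TFA depending on compound), centrifuged, then measured by LC-MS/MS.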

[15] = Half life of terminal disposition phase in CD-1 mouse at 50 mg/kg, ip by LC-MS/MS analysis; type: ADME, organism-based; details: in vivo, read-out: t1/2lambda (converted); procedure, shortened: as §2
[16] = test system: Mus musculus; assay: Apparent volume of drug distribution in CD-1 mouse at 50 mg/kg, ip by LC-MS/MS analysis; type: ADME, organism-based; details: in vivo; procedure, shortened: as §2
[17] = Half life in CD-1 mouse microsomes measured up to 1 hr by LC-MS analysis; type: ADME, Microsome
Procedure, shortened: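 Female CD-1 mouse liver microsomes (0.5 mg/mL), substrate 1 μg/mL and 1.5 mM NADPH in 0.1 M phosphate buffer pH 7.4 at 37 °C. Samples taken from 0 to 60 min and quenched with an equal volume of acetonitrile. Parent compound remaining measured by LC-MS/MS without internal standard.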

[18] = Aqueous solubility of compound in PBS at 1 mg after 18 hrs by UV based analysis; type: physicochemical
Procedure, shortened: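 Undissolved material removed by centrifugation at 5,000g for 45 min. UV absorption compared with a fully saturated 1-propanol solution; solubility derived by linear regression.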

[19] = Tmax in CD-1 mouse at 50 mg/kg, ip by LC-MS/MS analysis; type: ADME, organism-based; details: in vivo; procedure, shortened: as §2
[20] = Clearance in CD-1 mouse at 50 mg/kg, ip by LC-MS/MS analysis; type: ADME, organism-based; details: in vivo; procedure, shortened: as §2
[21] = AUC(0 to t) in CD-1 mouse at 50 mg/kg, ip by LC-MS/MS analysis; type: ADME, organism-based; details: in vivo; procedure, shortened: as §2

T1 sequence (P11388 whole entry): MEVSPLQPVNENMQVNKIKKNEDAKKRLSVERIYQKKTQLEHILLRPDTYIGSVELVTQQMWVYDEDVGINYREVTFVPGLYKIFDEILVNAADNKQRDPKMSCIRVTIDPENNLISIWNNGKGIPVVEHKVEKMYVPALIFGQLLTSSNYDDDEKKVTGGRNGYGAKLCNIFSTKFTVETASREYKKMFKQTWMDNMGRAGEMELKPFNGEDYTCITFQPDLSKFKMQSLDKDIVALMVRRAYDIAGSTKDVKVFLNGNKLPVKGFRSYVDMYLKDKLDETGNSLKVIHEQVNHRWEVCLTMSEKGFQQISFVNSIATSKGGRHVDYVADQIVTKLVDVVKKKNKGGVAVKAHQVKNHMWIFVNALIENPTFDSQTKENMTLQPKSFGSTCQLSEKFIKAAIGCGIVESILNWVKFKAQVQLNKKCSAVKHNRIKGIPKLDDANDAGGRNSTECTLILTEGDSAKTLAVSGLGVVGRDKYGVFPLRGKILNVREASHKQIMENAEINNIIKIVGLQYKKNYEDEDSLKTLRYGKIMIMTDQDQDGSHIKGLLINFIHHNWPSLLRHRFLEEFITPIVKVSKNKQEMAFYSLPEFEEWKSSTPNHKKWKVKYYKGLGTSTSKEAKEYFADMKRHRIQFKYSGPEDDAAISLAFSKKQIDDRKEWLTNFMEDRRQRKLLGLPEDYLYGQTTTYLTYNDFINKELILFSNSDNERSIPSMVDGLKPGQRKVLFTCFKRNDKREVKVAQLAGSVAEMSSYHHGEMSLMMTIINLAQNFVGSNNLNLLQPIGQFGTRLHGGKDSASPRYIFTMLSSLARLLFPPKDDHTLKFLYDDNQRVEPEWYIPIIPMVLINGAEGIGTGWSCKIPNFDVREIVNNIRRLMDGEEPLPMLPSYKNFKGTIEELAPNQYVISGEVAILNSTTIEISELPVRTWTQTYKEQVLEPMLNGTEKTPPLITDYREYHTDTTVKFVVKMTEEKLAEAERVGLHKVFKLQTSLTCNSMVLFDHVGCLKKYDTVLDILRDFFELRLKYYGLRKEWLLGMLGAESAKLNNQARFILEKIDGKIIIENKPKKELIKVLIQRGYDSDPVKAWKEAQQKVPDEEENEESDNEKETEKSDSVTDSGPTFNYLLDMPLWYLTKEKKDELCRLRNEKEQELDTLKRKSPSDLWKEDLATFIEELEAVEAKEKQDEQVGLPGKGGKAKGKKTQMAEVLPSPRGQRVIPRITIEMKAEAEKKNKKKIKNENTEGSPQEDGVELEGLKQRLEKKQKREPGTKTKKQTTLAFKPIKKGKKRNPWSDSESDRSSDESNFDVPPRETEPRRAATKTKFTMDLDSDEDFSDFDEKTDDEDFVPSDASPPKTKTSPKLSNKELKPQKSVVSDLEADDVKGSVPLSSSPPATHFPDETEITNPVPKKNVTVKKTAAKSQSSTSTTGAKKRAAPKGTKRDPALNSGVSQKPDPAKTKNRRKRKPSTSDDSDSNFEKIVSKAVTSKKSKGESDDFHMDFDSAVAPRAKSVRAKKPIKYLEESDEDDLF

SMILES: O=C(CN1CCOCC1)Nc1ccc2c(-c3cc(F)ccc3O)ccnc2c1O
inhibition [1]: 4%

SMILES: CC(=O)Nc1ccc2c(-c3ccco3)ccnc2c1O
inhibition [1]: 0%

SMILES: CC(=O)Nc1ccc2c(-c3cccs3)ccnc2c1O
EC50 [2]: > 30 µM
IC50 [3]: 5 µM
inhibition [1]: 100%

SMILES: CC(=O)Nc1ccc2c(-c3cncnc3)ccnc2c1O
inhibition [1]: 0%

SMILES: COc1c(NC(C)=O)cc(OC)c2c(-c3ccccc3NC(=O)c3ccccc3)ccnc12
inhibition [1]: 0%

SMILES: CC(=O)Nc1ccc2c(-c3cc4ccccc4s3)ccnc2c1O
inhibition [1]: 0%

SMILES: CC(C)(C)C(=O)Nc1ccc2c(-c3cc(F)ccc3O)ccnc2c1O
inhibition [1]: 0%

SMILES: COc1cc(NC(C)=O)c(O)c2nccc(-c3ccccc3NC(=O)c3ccccc3)c12
inhibition [8]: Active
Stability [4]: Stable
inhibition [9]: Active
inhibition [10]: Active
inhibition [11]: Active
IC50 [5]: 1.2 µM
Drug metabolism [6]: Metabolite_Detected
EC50 [2]: > 30 µM
Drug metabolism [12]: Metabolite_Notdetected
IC50 [3]: 2.4 µM
inhibition [1]: 100%
inhibition [13]: Active

SMILES: O=C(CCN1CCOCC1)Nc1ccc2c(-c3cc4ccccc4o3)ccnc2c1O
Stability [4]: Stable
inhibition [10]: Active
inhibition [11]: Active
Drug metabolism [6]: Metabolite_Notdetected
EC50 [2]: 17.4 µM
Cmax [14]: 6830 ng/mL
half-life [15]: 358 min
Vz [16]: 32 L/kg
IC50 [3]: 2.5 µM
t1/2 [17]: 14 min
Drug metabolism [7]: Metabolite_Detected
inhibition [1]: 83%
solubility thermodynamic at 18 h [18]: 1160 µg/mL (≈ 2780 µM)
Tmax [19]: 15 min
CL/F [20]: 61.8 mL/min/kg
AUC(0-t) [21]: 12900 ng·h/mL

Second part, the molecule after the results:

inhibition [1]: 100%
SMILES: CC(=O)Nc1ccc2c(-c3cccc(F)c3)ccnc2c1O

inhibition [1]: 97%
SMILES: CC(=O)Nc1ccc2c(-c3ccc(C(F)(F)F)cc3)ccnc2c1O

inhibition [1]: 0%
SMILES: CC(=O)Nc1ccc2c(-c3cccc(O)c3)ccnc2c1O

inhibition [1]: 100%
SMILES: CC(=O)Nc1ccc2c(-c3cc(C(F)(F)F)ccc3O)ccnc2c1O

Stability [4]: Stable
IC50 [5]: 3.4 µM
Drug metabolism [6]: Metabolite_Notdetected
Drug metabolism [7]: Metabolite_Detected
inhibition [1]: 97%
SMILES: CC(=O)Nc1ccc2c(-c3cccc(C(F)(F)F)c3)ccnc2c1O
